# Measurements: PubChem BioAssay
# Calls of active or inactive are those of the source.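 How the source made its calls, unless noted: active means GFP response above 150% of the DMSO level; inconclusive means fewer than 70 events counted for a yeast strain; inactive means the rest.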
# What was measured:
# [1] = RPL19A-GFP modulators, yeast TOR pathway, confirmation, cell-based, S. cerevisiae, flow cytometry, cherry picks, mother/daughter gates (AID 2270;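 active means GFP response below 50% of the DMSO control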); conditions: S. cerevisiae RPL19A-GFP strain, 3 h, at 10 µM, stronger effect = lower value, 100 = same GFP as DMSO wells
# [2] = LAP4-GFP expression modulators in yeast, confirmation, cell-based, cherry picks, flow cytometry, mother/daughter gates (AID 2271;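 active means GFP response above 150% of the DMSO control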;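 further: ratio of sample to DMSO plate mean so 100% equals DMSO level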); conditions: S. cerevisiae LAP4-GFP strain, 3 h, at 10 µM, stronger effect = higher value, 100 means same as DMSO control
# Summary of the method: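 Material: Alexa 633-stained baker's yeast GFP-fusion strain; Compound dosing: single test-compound dose, 10 µM final; Incubation: 30 °C, 3 h compound incubation, rotating; Detection: HT flow cytometry, GFP fluorescence channel; Control set: positive rapamycin (400 ng/mL), negative DMSO.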
# [3] = modulators of MEP2-GFP levels in yeast, confirmation, S. cerevisiae, flow cytometry GFP, cherry picks (AID 2272;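 active means GFP response above 150% of the DMSO control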;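 further: ratio of well signal to plate DMSO mean so 100% equals DMSO level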); conditions: S. cerevisiae MEP2-GFP strain, 3 h, at 10 µM, stronger effect = higher value
# [4] = AGP1-GFP expression modulators, hit retest, confirmation, cell-based, flow cytometry, S. cerevisiae, cherry picks (AID 2273);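 further: median GFP channel fluorescence over the whole cell population gate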; conditions: S. cerevisiae AGP1-GFP strain, 3 h, at 10 µM
# [5] = modulators of CIT2-GFP expression in yeast, confirmation, S. cerevisiae, GFP fusion, cherry picks, mother/daughter gates (AID 2274); conditions: S. cerevisiae CIT2-GFP strain, flow cytometry, 3 h, at 10 µM, stronger effect = higher value
# [6] = measured here: daughter cell gate
# [7] = measured here: mother cell gate
# [8] = measured here: daughter cell gate response
# [9] = measured here: mother cell gate response
SMILES,GFP response vs DMSO [1],"GFP response vs DMSO [1, 6] [%]","GFP response vs DMSO [1, 7] [%]",GFP response relative to DMSO [2],"GFP response relative to DMSO [2, 8] [%]","GFP response relative to DMSO [2, 9] [%]",GFP response vs DMSO [3],"GFP response, % of DMSO [4]","GFP response, % of DMSO [5]","GFP response, % of DMSO [5, 6] [%]","GFP response, % of DMSO [5, 7] [%]"
COc1ccc(Cl)cc1C(Nc1cccnc1)c1ccc2cccnc2c1O (configuration not stated),97% (inactive),98.8,95.2,121% (inactive),109,127,116% (inactive),97.1% (inactive),109% (inactive),115,101
CCOC(=O)c1c(C)oc2c1c(C(c1cccnc1)N1CCOCC1)c(O)c1ccccc12 (configuration not stated),95% (inactive),98.5,89.6,203% (active),199,188,124% (inactive),104% (inactive),97.8% (inactive),109,86.3
COc1ccc(N=Cc2nc(-c3ccccc3)oc2OC(=O)c2ccccc2)cc1,101% (inactive),101,101,108% (inactive),104,111,94.4% (inactive),98.1% (inactive),93.4% (inactive),92.1,91.8
O=C(c1ccc2ccccc2c1)N1CCN(c2ccc(O)cc2)CC1,101% (inactive),100,101,101% (inactive),102,101,106% (inactive),99.3% (inactive),103% (inactive),103,104
CCc1ccccc1OCc1nnc(N)s1,101% (inactive),98.8,102,98.2% (inactive),99.1,97.3,101% (inactive),102% (inactive),100% (inactive),101,99.3
COc1ccc(C2=CC(=O)N(Nc3ccccc3)C2=O)cc1,102% (inactive),101,95.8,178% (active),170,172,107% (inactive),105% (inactive),99.1% (inactive),108,90.2
CCN(CC)c1ccc(/C=C2\SC(=O)N(C(C)C)C2=O)o1,99.6% (inactive),99.8,96.5,117% (inactive),116,117,132% (inactive),105% (inactive),112% (inactive),115,110
O=C(COC(=O)CCc1nc2ccccc2s1)Nc1nc(-c2ccccc2)cs1,101% (inactive),100,100,96.2% (inactive),98.7,97.2,100% (inactive),101% (inactive),102% (inactive),98.1,103
COc1ccc(N2C(=O)C(Cl)=C(Nc3ccccc3O)C2=O)cc1,99.6% (inactive),98.8,100,102% (inactive),101,103,112% (inactive),98.8% (inactive),100% (inactive),95.6,99.3
Cc1cccc(NC(c2ccc(C)s2)c2ccc3ccc(C)nc3c2O)n1 (configuration not stated),108% (inactive),120,98.6,140% (inactive),141,134,114% (inactive),94.9% (inactive),109% (inactive),121,94.4
O=[N+]([O-])c1ccc(S(=O)(=O)c2cccc(C(F)(F)F)c2)nc1,81.9% (inactive),92.5,75,240% (active),180,221,157% (inactive),122% (inactive),128% (inactive),149,110
COc1ccc(NC2=C(Cl)C(=O)N(CCc3ccccc3)C2=O)c(OC)c1,98% (inactive),96.6,97.2,102% (inactive),101,104,98.8% (inactive),97.9% (inactive),98.4% (inactive),98.4,97.7
O=C1C2C3C=CC(C4CC34)C2C(=O)N1/N=C/c1ccc([N+](=O)[O-])o1 (configuration not stated),101% (inactive),105,95.8,129% (inactive),122,120,106% (inactive),101% (inactive),107% (inactive),112,100
Clc1ccc(N=c2ssnc2Cl)cc1,97.8% (inactive),99.2,92.9,154% (active),139,161,107% (inactive),97.4% (inactive),104% (inactive),105,99.8
O=C(Nc1ccccc1O)c1ccccc1O,95.8% (inactive),96.4,94.2,96.5% (inactive),96,95.4,106% (inactive),103% (inactive),101% (inactive),103,100
Cc1ccc(C)c(-c2nnc(NC(=O)c3ccc([N+](=O)[O-])o3)o2)c1,101% (inactive),95.7,101,115% (inactive),114,116,107% (inactive),91.6% (inactive),90.1% (inactive),90.2,87
O=C(O)C1CCC(NSc2ccccc2[N+](=O)[O-])CC1 (configuration not stated),98.2% (inactive),95.9,95.2,145% (inactive),133,157,96.8% (inactive),101% (inactive),97.3% (inactive),99.2,94.4
O=C(O)c1ccccc1C(=O)Nc1ccccc1,101% (inactive),101,99.5,94.4% (inactive),92.6,95.2,96.8% (inactive),104% (inactive),102% (inactive),101,101
COCCCNC(=O)c1ccc2c3c(onc13)-c1ccccc1C2=O,96.3% (inactive),102,92.9,132% (inactive),126,137,102% (inactive),83.6% (inactive),96.5% (inactive),103,90.2
Cc1[nH]c2ccccc2c1C(=O)C(C)OC(=O)C1CCC1 (configuration not stated),98.2% (inactive),98.1,97.8,100% (inactive),101,100,110% (inactive),105% (inactive),106% (inactive),103,106
Cc1ccccc1N1C(=O)CC(Sc2nnc(-c3ccccc3)o2)C1=O (configuration not stated),94.6% (inactive),92.2,93.2,102% (inactive),101,103,103% (inactive),102% (inactive),97.3% (inactive),97.4,96.8
COC(=O)Cn1nc(-c2ccccc2)c2ccccc21,92% (inactive),88.5,92.9,106% (inactive),101,106,109% (inactive),97.3% (inactive),102% (inactive),101,98.1
